Entries after “also recorded” stand apart in the source; their conditions may differ. Where two headings read alike, the source gives them in different places.
Legend:
[1] = tested on: Male and Female Hsd:ICR (CD-1) mice, bone marrow PCEs; experiment: In vivo micronucleus assay in mice, S9229
Outline: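 Hsd:ICR (CD-1) mice were gavaged once with the test compound suspended in 1% methylcellulose (20 mL/kg) in both the range-finding and definitive phases. The definitive phase used 0, 500, 624, 1352 and 2000 mg/kg bw, 5/sex/group, with bone marrow sampled at 24 h. Additional vehicle, 1352 and 2000 groups were sampled at 48 h. Femoral marrow smears were stained with acridine orange and scored for mnPCEs and PCE/TE ratio. Cyclophosphamide 50 mg/kg was the positive control.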

[2] = In vitro metabolism by human liver microsomes; assay type: in vitro ADME; conditions: S9229 incubation, relative to S9229 at time = 0
[3] = tested on: Primary human lymphocytes; conditions: for dose with substantial toxicity (at least 50% reduction in mitotic index): preliminary toxicity test

SMILES: COC[C@@H](CC(C)C)NC(=O)c1ccc(C)c(C)c1 [S9229, (R)-N-(1-methoxy-4-methylpentan-2-yl)-3,4-dimethylbenzamide]
- Micronucleus formation (in vivo), Result ([1]; 500, 624, 1352, 2000 mg/kg bw (oral)): neither clastogenic nor aneugenic; also recorded: Negative
- well tolerated highest dose tested ([1]; preliminary dose range finding, oral, male and female mice): 2000 mg/kg bw
- % MS (EIC) Peak Area ([2]; 10 min): 86.9%
- % MS (EIC) Peak Area ([2]; 20 min): 70.6%
- % MS (EIC) Peak Area ([2]; 60 min): ~22.6%
- dose levels with visible precipitate in treatment medium ([3]; beginning of the treatment period): ≥ 322 µg/mL
- dose with substantial toxicity (at least 50% reduction in mitotic index) ([3]; non-activated 20-h exposure): ≥ 263 µg/mL
- dose with substantial toxicity (at least 50% reduction in mitotic index) ([3]; non-activated and S9-activated 4-h exposure): ≥ 789 µg/mL
